What all share (type): functional
The test system of one experiment is SW1573. Description: Antiproliferation activity against human SW1573 cells after 48 hrs by SRB assay. As to conditions: SW1573, 48 h. In a few lines:
(§1)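 NCI protocol, SRB read-out after 48 h continuous drug exposure; top test concentration 100 µM. A dose–response curve gives percentage growth (PG). GI50, TGI and LC50 are the concentrations at PG +50, 0 and −50. Values in µM, means of two to four experiments with standard deviation.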
Background: In SRB staining, fixed cells bind dye roughly in proportion to their protein.

For the next experiment, the system named is WiDr. As to the kind of experiment: Antiproliferation activity against human WiDr cells after 48 hrs by SRB assay. As to conditions: for CC50: read-out: LC50 (the source's name). An outline of the steps: as §1
A further experiment concerns A2780. Description: Antiproliferative activity against human A2780 cells after 48 hrs by SRB assay. As to conditions: A2780, 48 h; for CC50: read-out: LC50 (the source's name). An outline of the steps: as §1

Each structure is given as a SMILES string.

In general, GI50 refers to the concentration at which growth is held to half of that of the control. Higher therefore signals less potent growth inhibition. With `CCCCCCC[C@H]1OC(=O)C[C@H]1OCc1ccccc1`, the GI50 in the experiment on SW1573 was 52 µM; in the experiment on WiDr, 44 µM; in the experiment on A2780, 63 µM.
Broadly, the TGI is the concentration at which net growth stops. Lower therefore signals greater sensitivity of the cells. In the experiment on SW1573, `CCCCCCC[C@H]1OC(=O)C[C@H]1OC1C=CCCC1` (some centres not stated) showed a concentration for 50% growth inhibition (GI50) of 23 µM, an LC50 (concentration giving 50% net cell kill) of 95 µM and a TGI of 49 µM. The 50% growth inhibitory concentration (GI50) with A2780 is 84 µM.
As for `C=CCC(C)O[C@@H]1CC(=O)O[C@@H]1CCCCCCC` (some centres not stated), the GI50 in the experiment on SW1573 turned out to be 33 µM; in the experiment on WiDr it was 39 µM; with A2780 it was 48 µM. Also, the total growth inhibition concentration (TGI) in the experiment with SW1573 worked out at 83 µM.
`CCCCCCC[C@H]1OC(=O)C[C@H]1OC1CCCCC1`: in the experiment with SW1573, the GI50 was 18 µM, the LC50 (concentration giving 50% net cell kill) was determined as 71 µM and the TGI is 36 µM. For the same compound, in the experiment on WiDr, it took 16 µM to inhibit growth by half (GI50), the total growth inhibition concentration (TGI) was determined as 33 µM and the CC50 came to 71 µM. In the experiment on A2780, it took 16 µM to inhibit growth by half (GI50), the TGI worked out at 31 µM and the CC50 came out at 61 µM.
With `C#CC(CCCCCCC)O[C@@H]1CC(=O)O[C@@H]1CCCCCCC` (some centres not stated), in the experiment with SW1573, the GI50 was 32 µM, the LC50 (concentration giving 50% net cell kill) is 97 µM and the TGI is 83 µM. In the experiment on WiDr, halving of growth (GI50) required 32 µM and the TGI was found to be 86 µM. Also, in the experiment with A2780, the concentration for 50% growth inhibition (GI50) is 22 µM, net growth stopped (TGI) at 51 µM and the CC50 came to 80 µM.
In the experiment with SW1573, `C=CC(CCCCC)O[C@@H]1CC(=O)O[C@@H]1CCCCCCC` (some centres not stated) had a 50% growth inhibitory concentration (GI50) of 27 µM, an LC50 (concentration giving 50% net cell kill) of 96 µM and a concentration for total growth inhibition (TGI) of 78 µM. For the same compound, in the experiment with WiDr, growth was halved (GI50) at 27 µM, net growth stopped (TGI) at 81 µM and the CC50 came to 97 µM. In addition, in the experiment with A2780, it took 19 µM to inhibit growth by half (GI50), total growth inhibition (TGI) required 42 µM and the CC50 was determined as 88 µM.
